From ChEMBL document CHEMBL1828624, “Synthesis and antioxidant activity of oxazolyl/thiazolylsulfonylmethyl pyrazoles and isoxazoles” (Eur J Med Chem, 2011)
Converted amounts (≈) assume the structure as drawn. The source made the active and inactive calls. The rule behind the calls is not given here.

What was measured:
Format in all cases: functional
[1] = Antioxidant activity assessed as hydrogen peroxide scavenging activity at 50 ug/ml relative to control
[2] = tested on: Radical scavenging activity; assay: Antioxidant activity assessed as DPPH free radical scavenging activity at 75 ug/ml after 30 mins by spectrophotometric analysis relative to control
Procedure, shortened: (§1)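 Compounds in methanol at […] were mixed with 0.004% (w/v) methanolic DPPH. After 30 min at room temperature, absorbance was read at 517 nm against a blank. Percent inhibition was calculated from control (all reagents minus compound) and sample absorbances. Run in triplicate.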

[3] = Antioxidant activity assessed as nitric oxide scavenging activity at 50 ug/ml after 150 mins by Griess method relative to control
Procedure, shortened: (§2)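 NO was generated from sodium nitroprusside (10 mM) in phosphate buffer saline (0.2 M, pH 7.4). Compounds were added at […] and incubated 150 min at 25 °C. Percent scavenging was calculated from control (all reagents minus compound) and sample absorbances. Run in triplicate.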

[4] = tested on: Radical scavenging activity; assay: Antioxidant activity assessed as DPPH free radical scavenging activity after 30 mins by spectrophotometric analysis; procedure, shortened: as §1
[5] = Antioxidant activity assessed as nitric oxide scavenging activity at 100 ug/ml after 150 mins by Griess method relative to control; procedure, shortened: as §2
[6] = tested on: Radical scavenging activity; assay: Antioxidant activity assessed as DPPH free radical scavenging activity at 100 ug/ml after 30 mins by spectrophotometric analysis relative to control; procedure, shortened: as §1
[7] = Antioxidant activity assessed as hydrogen peroxide scavenging activity at 100 ug/ml relative to control
[8] = Antioxidant activity assessed as nitric oxide scavenging activity at 75 ug/ml after 150 mins by Griess method relative to control; procedure, shortened: as §2
[9] = Antioxidant activity assessed as hydrogen peroxide scavenging activity at 75 ug/ml relative to control
[10] = tested on: Radical scavenging activity; assay: Antioxidant activity assessed as DPPH free radical scavenging activity at 50 ug/ml after 30 mins by spectrophotometric analysis relative to control; procedure, shortened: as §1

| IC50 [4] | Compound | Activity [1] | inhibition [2] | Activity [3] | Activity [5] | inhibition [6] | Activity [7] | Activity [8] | Activity [9] | inhibition [10] |
| --- | --- | --- | --- | --- | --- | --- | --- | --- | --- | --- |
| Not Active | O=S(=O)(CC1=NCCO1)C1C(c2ccc(Cl)cc2)=NOC1c1ccc(Cl)cc1 (stereo not given) | inactive | inactive | inactive | inactive | inactive | inactive | inactive | inactive | inactive |
| Not Active | O=S(=O)(CC1=NCCS1)C1C(c2ccc(Cl)cc2)=NN(c2ccccc2)C1c1ccc(Cl)cc1 (stereo not given) | inactive | inactive | inactive | inactive | inactive | inactive | inactive | inactive | inactive |
| Not Active | COc1ccc(-c2noc(-c3ccc(C)cc3)c2S(=O)(=O)CC2=NCCS2)cc1 | inactive | inactive | inactive | inactive | inactive | inactive | inactive | inactive | inactive |
| 85.38 µg/mL (≈ 198 µM) | COc1ccc(C2=NOC(c3ccc(C)cc3)C2S(=O)(=O)CC2=NCCS2)cc1 (stereo not given) | 47.5% | 50.6% | 48.6% | 59.6% | 58.6% | 52.6% | 54.1% | 49.7% | 46.8% |
| Not Active | O=S(=O)(CC1=NCCS1)C1C(c2ccccc2)=NOC1c1ccccc1 (stereo not given) | inactive | inactive | inactive | inactive | inactive | inactive | inactive | inactive | inactive |

Second part, the compound before the results:

| Compound | IC50 [4] | Activity [1] | inhibition [2] | Activity [3] | Activity [5] | inhibition [6] | Activity [7] | Activity [8] | Activity [9] | inhibition [10] |
| --- | --- | --- | --- | --- | --- | --- | --- | --- | --- | --- |
| O=S(=O)(CC1=NCCS1)c1c(-c2ccccc2)noc1-c1ccccc1 | Not Active | inactive | inactive | inactive | inactive | inactive | inactive | inactive | inactive | inactive |
| O=S(=O)(CC1=NCCS1)c1n[nH]cc1-c1ccccc1 | Not Active | inactive | inactive | inactive | inactive | inactive | inactive | inactive | inactive | inactive |
| O=S(=O)(CC1=NCCO1)c1n[nH]cc1-c1ccccc1 | 82.26 µg/mL (≈ 282 µM) | 53.3% | 54.3% | 50.6% | 57.5% | 60.8% | 58.5% | 54.7% | 55.6% | 50.1% |
| O=S(=O)(CC1=NCCO1)c1c(-c2ccccc2)noc1-c1ccccc1 | 69.47 µg/mL (≈ 189 µM) | 57.2% | 65.8% | 56.7% | 62.1% | 72% | 60.1% | 57.3% | 58.1% | 61.6% |
| O=S(=O)(CC1=NCCO1)C1=NNCC1c1ccccc1 (stereo not given) | Not Active | inactive | inactive | inactive | inactive | inactive | inactive | inactive | inactive | inactive |
| O=S(=O)(CC1=NCCS1)c1c(-c2ccc(Cl)cc2)noc1-c1ccc(Cl)cc1 | Not Active | inactive | inactive | inactive | inactive | inactive | inactive | inactive | inactive | inactive |
| O=S(=O)(CC1=NCCO1)C1C(c2ccccc2)=NOC1c1ccccc1 (stereo not given) | 86.31 µg/mL (≈ 233 µM) | 51.7% | 55.2% | 53.9% | 62.8% | 57.9% | 56.6% | 57.2% | 53.3% | 49.4% |
| O=S(=O)(CC1=NCCS1)c1c(-c2ccc(Cl)cc2)nn(-c2ccccc2)c1-c1ccc(Cl)cc1 | Not Active | inactive | inactive | inactive | inactive | inactive | inactive | inactive | inactive | inactive |
